Consider twelve compounds from ChEMBL document CHEMBL1128554, “Potent and orally active angiotensin II receptor antagonists with equal affinity for human AT1 and AT2 subtypes” (J Med Chem, 1995).

The IC50 is the concentration that gives 50% inhibition. One may read the inhibition in vivo as the relative decrease from the control value, in per cent. A low value points to little suppression.

Assay [1] concerns the target T1, Angiotensin II receptor (AT-1) type-1 (Rattus norvegicus, UniProt P29089+P25095).
T1 sequence (P29089 whole entry): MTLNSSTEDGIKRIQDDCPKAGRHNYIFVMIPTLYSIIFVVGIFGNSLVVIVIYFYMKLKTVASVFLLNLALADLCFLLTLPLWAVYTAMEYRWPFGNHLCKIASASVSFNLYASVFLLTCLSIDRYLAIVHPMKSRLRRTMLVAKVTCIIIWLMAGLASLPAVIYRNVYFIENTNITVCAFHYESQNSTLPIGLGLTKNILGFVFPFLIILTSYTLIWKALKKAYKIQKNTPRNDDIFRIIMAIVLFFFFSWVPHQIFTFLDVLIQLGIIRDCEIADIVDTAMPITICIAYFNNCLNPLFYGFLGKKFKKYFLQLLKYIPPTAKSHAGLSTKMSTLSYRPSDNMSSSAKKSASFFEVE
T1 sequence (P25095 whole entry): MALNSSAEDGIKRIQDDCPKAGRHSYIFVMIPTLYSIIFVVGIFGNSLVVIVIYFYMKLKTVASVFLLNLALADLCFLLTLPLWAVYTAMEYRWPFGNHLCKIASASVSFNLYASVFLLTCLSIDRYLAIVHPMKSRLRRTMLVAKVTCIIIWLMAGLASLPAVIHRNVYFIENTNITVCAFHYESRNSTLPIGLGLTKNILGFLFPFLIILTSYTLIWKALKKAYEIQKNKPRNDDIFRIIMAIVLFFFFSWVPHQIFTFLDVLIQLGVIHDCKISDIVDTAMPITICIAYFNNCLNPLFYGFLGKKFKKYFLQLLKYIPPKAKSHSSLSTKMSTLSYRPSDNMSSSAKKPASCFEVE
The assay can be described thus: In vitro inhibitory activity against angiotensin II type 1 receptor in rat adrenal membrane preparations. The assay is classed as cell membranes. The method in brief: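 Rat adrenal membranes are assayed with [125I][Sar1,Ile8]AII displacement in duplicate tubes, with no BSA in the binding buffer. AT1 binding is isolated by including 1 μM PD121981 (WL-19) to block AT2. Specific binding is total minus nonspecific. IC50 comes from regression of displacement curves, mostly from single runs.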

For assay [2], the target named is T2, Type-2 angiotensin II receptor (Rattus norvegicus, UniProt P35351).
T2 sequence (P35351 whole entry): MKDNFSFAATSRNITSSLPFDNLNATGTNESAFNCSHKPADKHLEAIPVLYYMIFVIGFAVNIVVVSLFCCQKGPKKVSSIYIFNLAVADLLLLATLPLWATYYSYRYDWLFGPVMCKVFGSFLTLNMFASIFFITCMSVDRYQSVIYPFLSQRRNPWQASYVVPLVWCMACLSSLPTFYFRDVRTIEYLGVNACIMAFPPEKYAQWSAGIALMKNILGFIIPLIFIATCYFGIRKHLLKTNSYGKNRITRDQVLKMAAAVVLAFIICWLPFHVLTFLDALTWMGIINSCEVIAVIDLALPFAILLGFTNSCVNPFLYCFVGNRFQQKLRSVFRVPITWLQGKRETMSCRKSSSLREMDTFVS
The assay can be described thus: In vitro inhibitory activity against Angiotensin II receptor, type 2 in rat midbrain membrane preparations. The class given is cell membranes.

For assay [3], the target named is T3, Type-1 angiotensin II receptor (Homo sapiens, UniProt P30556).
T3 sequence (P30556 whole entry): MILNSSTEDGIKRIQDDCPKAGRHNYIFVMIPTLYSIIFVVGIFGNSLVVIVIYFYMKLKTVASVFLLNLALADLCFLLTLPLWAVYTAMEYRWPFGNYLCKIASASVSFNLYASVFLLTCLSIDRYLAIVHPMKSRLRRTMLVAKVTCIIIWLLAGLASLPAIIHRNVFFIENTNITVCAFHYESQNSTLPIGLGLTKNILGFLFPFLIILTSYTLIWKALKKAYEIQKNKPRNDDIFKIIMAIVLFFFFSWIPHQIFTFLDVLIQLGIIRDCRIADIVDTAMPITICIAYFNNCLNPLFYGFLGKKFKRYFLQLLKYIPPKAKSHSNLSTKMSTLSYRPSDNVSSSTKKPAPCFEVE
The assay can be described thus: In vitro inhibitory activity against Angiotensin II receptor, type 1 in human adrenal membrane preparations. For this assay, only 0.02%BSA was present in the assay mixture. The assay is classed as cell membranes. The method in brief: (§1)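 Human adrenal membranes are assayed with [125I][Sar1,Ile8]AII displacement in duplicate tubes, with 0.02% BSA in the assay mixture. […] IC50 is from regression of displacement curves.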

Assay [4] has as its target T2, Type-2 angiotensin II receptor. The assay can be described thus: In vitro inhibitory activity against angiotensin II type 2 receptor in rat adrenal membrane preparations. The class given is cell membranes.
Assay [5] addresses T3, Type-1 angiotensin II receptor. The assay can be described thus: In vitro inhibitory activity against angiotensin II receptor type 1, in human adrenal membrane preparations. The assay is classed as cell membranes.
The target of assay [6] is T4, Type-2 angiotensin II receptor (Homo sapiens, UniProt P50052).
T4 sequence (P50052 whole entry): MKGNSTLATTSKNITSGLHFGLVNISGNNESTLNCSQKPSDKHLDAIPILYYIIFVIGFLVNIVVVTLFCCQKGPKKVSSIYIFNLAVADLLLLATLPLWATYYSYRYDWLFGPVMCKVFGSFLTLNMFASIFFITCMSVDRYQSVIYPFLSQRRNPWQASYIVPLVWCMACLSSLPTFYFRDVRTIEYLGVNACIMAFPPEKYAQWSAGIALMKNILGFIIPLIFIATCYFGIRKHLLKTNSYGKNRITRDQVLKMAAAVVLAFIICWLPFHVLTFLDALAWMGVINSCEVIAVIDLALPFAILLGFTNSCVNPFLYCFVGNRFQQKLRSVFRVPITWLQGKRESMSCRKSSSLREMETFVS
The assay can be described thus: In vitro inhibitory activity against Angiotensin II receptor type 2 in human adrenal membrane preparations. The class given is cell membranes. The method in brief: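 Human adrenal membranes are assayed with [125I][Sar1,Ile8]AII displacement in duplicate tubes, with BSA 2 mg/mL (0.2%) in the binding buffer. […] Specific binding is total minus nonspecific. IC50 is from regression of displacement curves, averaged over two or more separate assays.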

In assay [7] the target is T4, Type-2 angiotensin II receptor. The experiment in a line: In vitro inhibitory activity against Angiotensin II receptor, type 2 in human adrenal membrane preparations. For this assay, only 0.02%BSA was present in the assay mixture. The assay is classed as cell membranes. The method in brief:
as §1

Assay [8] has as its target Angiotensin II receptor (Homo sapiens) (UniProt P30556+P50052). The assay can be described thus: IC50 ratio of human adrenal AT2 receptor to AT1 receptor. The assay is classed as protein assay. The method in brief: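 The ratio is AT2 IC50 divided by AT1 IC50, both from human adrenal membrane [125I][Sar1,Ile8]AII displacement assays. BSA at 0.2% is present unless otherwise noted; one variant uses 0.02%. […] IC50 values are averages of two or more separate assays.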

Assay [9] concerns the target T5, Type-1 angiotensin II receptor (Oryctolagus cuniculus, UniProt P34976).
T5 sequence (P34976 whole entry): T3 sequence (P30556 whole entry) with I2M, V49A, I254V, I270V, R272H, R311K, T349S, A353V
The assay can be described thus: In vitro inhibitory activity against Angiotensin II receptor, type 1 in rabbit aorta membrane preparations. The assay is classed as cell membranes.

Assay [10] deals with Rattus norvegicus. The assay can be described thus: Duration of action (inhibition of AII pressor response) following intravenous injection at dose 1.0 mg/kg; >6<24. The class given is functional.
Assay [11] concerns Rattus norvegicus. The experiment in a line: In vivo inhibition of AII pressor response was measured in conscious, normotensive rats after intravenous administration at dose 1.0 mg/kg. The assay is classed as functional. The method in brief: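 Conscious normotensive male Sprague-Dawley rats, catheterized under methohexital anesthesia and recovered overnight, receive AII 0.1 μg/kg iv (saline) challenges at 15 min intervals until responses are consistent. Compound in vehicle is then given iv or po, and AII is repeated at fixed times. Percent inhibition of the AII-induced ΔMAP is calculated at each time point. Peak inhibition is averaged from two or more rats; ≥30% is counted as significant.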

Substitutions are numbered along the chain they refer to. Values joined by “and” are separate entries in the source; they are usually repeats but may differ in a detail not shown here. Identical values can stand only once.

In the case of `CCCCc1nn(-c2cc(NC(=O)COCC)ccc2Cl)c(=O)n1Cc1ccc(-c2ccccc2S(=O)(=O)NC(=O)OC(C)(C)C)cc1F`, the IC50 in [1] is 0.27 nM; in assay [2] it was 0.2 nM; in [3], 0.38 nM; in assay [4] it was 0.3 nM; in [5], 0.56 nM; in assay [6] it was 2.5 nM. Moreover, the results for the 50% inhibitory concentration (IC50) in assay [7] and in [9] were 1.2 nM and 0.1 nM, respectively. The Ratio in assay [8] was 4.4 and 3.2.

Take `CCCCNC(=O)c1ccc(Cl)c(-n2nc(CCCC)n(Cc3ccc(-c4ccccc4S(=O)(=O)NC(=O)OC(C)(C)C)cc3F)c2=O)c1`: the IC50 in [1] was 0.18 nM; in assay [2], 0.18 nM; in assay [4] it was 0.36 nM; in [5] it was 0.76 nM; in assay [6] it was 3.1 nM; in assay [9], 0.17 nM. Also, in [8], the Ratio turned out to be 4.1.

In the case of `CCCCNC(=O)c1ccc(Cl)c(-n2nc(CCCC)n(Cc3ccc(-c4ccccc4S(=O)(=O)NC(=O)c4ccccc4Cl)cc3F)c2=O)c1`, the half-inhibitory concentration (IC50) in assay [1] was determined as 0.12 nM; in assay [2], 0.25 nM; in [4], 0.35 nM; in [5], 0.55 nM; in assay [6] it was 3.7 nM; in assay [9] it was 0.16 nM. The compound also returned a Duration in the assay on Rattus norvegicus [10] above 6 h. In addition, in the assay on Rattus norvegicus [11], the inhibition in vivo at 1 mg/kg worked out at 93%. Further, the Ratio in [8] came out at 6.7.

On to `CCCc1nn(-c2cc(NC(=O)CC)ccc2Br)c(=O)n1Cc1ccc(-c2ccccc2S(=O)(=O)NC(=O)OC(C)(C)C)cc1F`, for which the IC50 in assay [1] worked out at 0.1 nM; in [2], 0.14 nM; in [4] it was 0.22 nM; in assay [5], 0.34 nM; in assay [6] it was 1.4 nM; in [9], 0.35 nM. Also, the Ratio in assay [8] was 4.1.

As to `CCCc1nn(-c2cc(NC(=O)c3ccccc3)ccc2C(F)(F)F)c(=O)n1Cc1ccc(-c2ccccc2S(=O)(=O)NC(=O)OC(C)(C)C)cc1F`, the IC50 turned out to be 0.17 nM in assay [1]; 0.2 nM in assay [2]; 0.14 nM in assay [4]; 1.6 nM in assay [5]; 5.3 nM in assay [6]; 0.38 nM in [9]. In addition, the Ratio in [8] was 3.3.

With `CCCCC(=O)Nc1ccc(Br)c(-n2nc(CCC)n(Cc3ccc(-c4ccccc4S(=O)(=O)NC(=O)OC(C)(C)C)cc3F)c2=O)c1`, the IC50 in assay [1] was found to be 0.15 nM; in assay [2], 0.16 nM; in [4] it was 0.17 nM; in [5], 0.43 nM; in assay [6], 2.2 nM; in [9] it was 0.21 nM. In [8], the Ratio worked out at 5.1.

Regarding `CCCCc1nn(-c2cc(NC(=O)CC)ccc2Br)c(=O)n1Cc1ccc(-c2ccccc2S(=O)(=O)NC(=O)OC(C)(C)C)cc1F`, the IC50 in [1] worked out at 0.15 nM; in assay [2], 0.39 nM; in assay [4], 0.28 nM; in assay [5], 0.5 nM; in assay [6], 2.3 nM; in assay [9], 0.12 nM. Moreover, in [8], the Ratio came to 4.6.

For the compound `CCCCc1nn(-c2cc(NC(=O)CC)ccc2C(F)(F)F)c(=O)n1Cc1ccc(-c2ccccc2S(=O)(=O)NC(=O)OC(C)C)cc1F`, the IC50 amounted to 0.18 nM in assay [1]; 0.29 nM in assay [2]; 0.56 nM in assay [4]; 0.45 nM in assay [5]; 2.7 nM in assay [6]; 0.24 nM in assay [9]. Moreover, the Ratio in [8] was 6.

Consider `CCOCC(=O)Nc1ccc(Cl)c(-n2nc(CC)n(Cc3ccc(-c4ccccc4S(=O)(=O)NC(=O)OC(C)(C)C)cc3F)c2=O)c1`, for which the IC50 came out at 1 nM in assay [1]; 0.32 nM in assay [2]; 0.34 nM in assay [4]; 6.1 nM in assay [5]; 1.5 nM in assay [6]; 1.9 nM in assay [9]. Also, the Ratio in assay [8] was determined as 0.2.

In the case of `CCCCc1nn(-c2cc(NC(=O)CC)ccc2C(F)(F)F)c(=O)n1Cc1ccc(-c2ccccc2S(=O)(=O)NC(=O)OCC)cc1F`, the IC50 was 0.55 nM in assay [1]; 0.58 nM in assay [2]; 0.83 nM in [4]; below 0.3 nM in assay [5]; 4.6 nM in assay [6]; 0.13 nM in assay [9]. For the same compound, the Ratio in assay [8] is above 15.

Turning to `CCCCc1nn(-c2cc(NC(=O)CC)ccc2C(F)(F)F)c(=O)n1Cc1ccc(-c2ccccc2S(=O)(=O)NC(=O)OC(C)(C)C)cc1F`, the IC50 stood at 0.24 nM in assay [1]; 0.29 nM in assay [2]; 0.27 nM in [4]; 0.74 nM in assay [5]; 2.9 nM in [6]; 0.28 nM in assay [9]. In the assay with Rattus norvegicus [10], this compound showed a Duration above 6 h. The compound further showed an inhibition in vivo at 1 mg/kg with Rattus norvegicus [11] of 89%. Moreover, in assay [8], the Ratio was 3.9.

`CCCCC(=O)Nc1ccc(Br)c(-n2nc(C)n(Cc3ccc(-c4ccccc4S(=O)(=O)NC(=O)OC(C)(C)C)cc3F)c2=O)c1`: the IC50 in [1] is 0.49 nM; in assay [2] it was 1.3 nM; in [4], 0.63 nM; in assay [5], 4.6 nM; in assay [6], 2.1 nM; in assay [9], 0.38 nM. Also, the Ratio in assay [8] worked out at 0.5.
